# Legend:
# Format in all cases: ADME, organism-based
# Rattus norvegicus [1] = organism: Rattus norvegicus; assay: The distribution of the 131 I-labeled compound at 30 min was evaluated in rat heart as Percent of injected dose per gram in the organ; conditions: in vivo, 0.5 h
# Summary of the method: (§1)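 Male Sprague-Dawley rats (200–300 g, free access to food and water), lightly ether-anesthetized and restrained, received a 0.2 mL saline tail-vein bolus of 10–20 μCi 131I-labeled compound. They were decapitated at the stated time, and organs were excised, weighed and gamma-counted. Percent injected dose was determined against a calibrated external standard made by serial dilution of the injectate. n = 1–4 rats.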
# Rattus norvegicus [2] = organism: Rattus norvegicus; assay: Ratio of distribution of the [131I]-labeled compound at 30 min in rat lung over uptake in blood; conditions: other tissue, 0.5 h
# Summary of the method: (§2)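 Male Sprague-Dawley rats (200–300 g, fed ad libitum), ether-anesthetized, got a tail-vein bolus of 0.2 mL saline containing 10–20 μCi 131I compound and were decapitated at the stated time. Organs were weighed and gamma-counted against a serially diluted external standard. Organ/blood ratio was calculated from % dose per gram of organ. Animal numbers per time point were 1–4.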
# Rattus norvegicus [3] = organism: Rattus norvegicus; assay: The distribution of the 131 I-labeled compound at 30 min was evaluated in rat blood as Percent of injected dose per gram in the organ; conditions: in vivo, 0.5 h; summary of the method: as §1
# Rattus norvegicus [4] = organism: Rattus norvegicus; assay: The distribution of the 131 I-labeled compound at 5 min was evaluated in rat brain as Percent of injected dose in the total organ; conditions: in vivo; summary of the method: as §1
# Rattus norvegicus [5] = organism: Rattus norvegicus; assay: Ratio of distribution of the [131I]-labeled compound at 5 min in rat lung over uptake in blood; conditions: other tissue; summary of the method: as §2
# Rattus norvegicus [6] = organism: Rattus norvegicus; assay: The distribution of the 131 I-labeled compound at 5 min was evaluated in rat heart as Percent of injected dose per gram in the organ; conditions: in vivo; summary of the method: as §1
# Rattus norvegicus [7] = organism: Rattus norvegicus; assay: Ratio of distribution of the [131I]-labeled compound at 30 min in rat liver over uptake in blood; conditions: other tissue, 0.5 h; summary of the method: as §2
# Rattus norvegicus [8] = organism: Rattus norvegicus; assay: The distribution of the 131 I-labeled compound at 5 min was evaluated in rat brain as Percent of injected dose per gram in the organ; conditions: in vivo; summary of the method: as §1
# Rattus norvegicus [9] = organism: Rattus norvegicus; assay: The distribution of the 131 I-labeled compound at 5 min was evaluated in rat liver as Percent of injected dose per gram in the organ; conditions: in vivo; summary of the method: as §1
# Rattus norvegicus [10] = organism: Rattus norvegicus; assay: Ratio of distribution of the [131I]-labeled compound at 5 min in rat liver over uptake in blood; conditions: other tissue; summary of the method: as §2
# Rattus norvegicus [11] = organism: Rattus norvegicus; assay: Ratio of distribution of the [131I]-labeled compound at 30 min in rat heart over uptake in blood; conditions: other tissue, 0.5 h; summary of the method: as §2
# Rattus norvegicus [12] = organism: Rattus norvegicus; assay: Ratio of distribution of the [131I]-labeled compound at 30 min in rat brain over uptake in blood; conditions: 0.5 h; summary of the method: as §2
# Rattus norvegicus [13] = organism: Rattus norvegicus; assay: The distribution of the 131 I-labeled compound at 5 min was evaluated in rat heart as Percent of injected dose in the total organ; conditions: in vivo; summary of the method: as §1
# Rattus norvegicus [14] = organism: Rattus norvegicus; assay: The distribution of the 131 I-labeled compound at 30 min was evaluated in rat brain as Percent of injected dose per gram in the organ; conditions: in vivo, 0.5 h; summary of the method: as §1
# Rattus norvegicus [15] = organism: Rattus norvegicus; assay: The distribution of the 131 I-labeled compound at 5 min was evaluated in rat lung as Percent of injected dose per gram in the organ; conditions: in vivo; summary of the method: as §1
# Rattus norvegicus [16] = organism: Rattus norvegicus; assay: Ratio of distribution of the [131I]-labeled compound at 5 min in rat heart over uptake in blood; conditions: other tissue; summary of the method: as §2
# Rattus norvegicus [17] = organism: Rattus norvegicus; assay: The distribution of the 131 I-labeled compound at 30 min was evaluated in rat heart as Percent of injected dose in the total organ; conditions: in vivo, 0.5 h; summary of the method: as §1
# Rattus norvegicus [18] = organism: Rattus norvegicus; assay: Ratio of distribution of the [131I]-labeled compound at 5 min in rat brain over uptake in blood; summary of the method: as §2
# Rattus norvegicus [19] = organism: Rattus norvegicus; assay: The distribution of the 131 I-labeled compound at 30 min was evaluated in rat liver as Percent of injected dose per gram in the organ; conditions: in vivo, 0.5 h; summary of the method: as §1
# Rattus norvegicus [20] = organism: Rattus norvegicus; assay: The distribution of the 131 I-labeled compound at 5 min was evaluated in rat blood as Percent of injected dose per gram in the organ; conditions: in vivo; summary of the method: as §1
# Rattus norvegicus [21] = organism: Rattus norvegicus; assay: The distribution of the 131 I-labeled compound at 30 min was evaluated in rat lung as Percent of injected dose per gram in the organ; conditions: in vivo, 0.5 h; summary of the method: as §1
# Rattus norvegicus [22] = organism: Rattus norvegicus; assay: The distribution of the 131 I-labeled compound at 30 min was evaluated in rat liver as Percent of injected dose in the total organ; conditions: in vivo, 0.5 h; summary of the method: as §1
# Rattus norvegicus [23] = organism: Rattus norvegicus; assay: The distribution of the 131 I-labeled compound at 5 min was evaluated in rat liver as Percent of injected dose in the total organ; conditions: in vivo; summary of the method: as §1
# Rattus norvegicus [24] = organism: Rattus norvegicus; assay: The distribution of the 131 I-labeled compound at 30 min was evaluated in rat brain as Percent of injected dose in the total organ; conditions: in vivo, 0.5 h; summary of the method: as §1
# Rattus norvegicus [25] = organism: Rattus norvegicus; assay: Ratio of distribution of the [131I]-labeled compound at 5 min in rat kidney over uptake in blood; conditions: other tissue; summary of the method: as §2
# Rattus norvegicus [26] = organism: Rattus norvegicus; assay: The distribution of the 131 I-labeled compound at 30 min was evaluated in rat kidney as Percent of injected dose in the total organ; conditions: in vivo, 0.5 h; summary of the method: as §1
# Rattus norvegicus [27] = organism: Rattus norvegicus; assay: Ratio of distribution of the [131I]-labeled compound at 30 min in rat kidney over uptake in blood; conditions: other tissue, 0.5 h; summary of the method: as §2
# Rattus norvegicus [28] = organism: Rattus norvegicus; assay: The distribution of the 131 I-labeled compound at 5 min was evaluated in rat kidney as Percent of injected dose in the total organ; conditions: in vivo; summary of the method: as §1
# Rattus norvegicus [29] = organism: Rattus norvegicus; assay: The distribution of the 131 I-labeled compound at 30 min was evaluated in rat kidney as Percent of injected dose per gram in the organ; conditions: in vivo, 0.5 h; summary of the method: as §1
# Rattus norvegicus [30] = organism: Rattus norvegicus; assay: The distribution of the 131 I-labeled compound at 5 min was evaluated in rat kidney as Percent of injected dose per gram in the organ; conditions: in vivo; summary of the method: as §1
SMILES,Dose (Rattus norvegicus [1]),Ratio (Rattus norvegicus [2]),Dose (Rattus norvegicus [3]),Dose (Rattus norvegicus [4]),Ratio (Rattus norvegicus [5]),Dose (Rattus norvegicus [6]),Ratio (Rattus norvegicus [7]),Dose (Rattus norvegicus [8]),Dose (Rattus norvegicus [9]),Ratio (Rattus norvegicus [10]),Ratio (Rattus norvegicus [11]),Ratio (Rattus norvegicus [12]),Dose (Rattus norvegicus [13]),Dose (Rattus norvegicus [14]),Dose (Rattus norvegicus [15]),Ratio (Rattus norvegicus [16]),Dose (Rattus norvegicus [17]),Ratio (Rattus norvegicus [18]),Dose (Rattus norvegicus [19]),Dose (Rattus norvegicus [20]),also measured
CNC(C)Cc1cc(OC)c(I)cc1OC (centres undefined),0.53%,11.4,0.28%,0.97%,42,0.93%,6.4,0.57%,0.76%,5.4,1.9,2.2,0.65%,0.62%,5.9%,6.6,0.32%,4.1,1.8%,0.14%,Dose (Rattus norvegicus [21]): 3.2%; Dose (Rattus norvegicus [22]): 11%; Dose (Rattus norvegicus [23]): 5.3%; Dose (Rattus norvegicus [24]): 1%
COc1cc(CC(C)NC(C)C)c(OC)cc1I (centres undefined),0.44%,12,0.23%,1.2%,31,1.2%,5.2,0.66%,1.1%,4.4,1.9,1.3,0.79%,0.3%,7.7%,4.8,0.29%,2.6,1.2%,0.25%,Dose (Rattus norvegicus [21]): 2.8%; Dose (Rattus norvegicus [22]): 6%; Dose (Rattus norvegicus [23]): 7.2%; Dose (Rattus norvegicus [24]): 0.52%
CCCCCCNC(C)Cc1cc(OC)c(I)cc1OC (centres undefined),0.36%,25,0.17%,0.63%,47,2.1%,9.4,0.37%,0.58%,5.4,2.1,3.4,1.5%,0.57%,7.5%,13,0.25%,2.3,1.6%,0.16%,Dose (Rattus norvegicus [21]): 4.3%; Dose (Rattus norvegicus [22]): 9.4%; Dose (Rattus norvegicus [23]): 4.6%; Dose (Rattus norvegicus [24]): 0.97%
COc1cc(CC(C)N(C)Cc2ccccc2)c(OC)cc1I (centres undefined),0.19%,7.8,0.09%,0.29%,6.3,1.1%,6.9,0.15%,0.8%,6.7,2.1,0.09,1.2%,0.05%,0.75%,9.2,0.21%,1.3,0.62%,0.12%,Ratio (Rattus norvegicus [25]): 5.3; Dose (Rattus norvegicus [26]): 1.3%; Ratio (Rattus norvegicus [27]): 5.8; Dose (Rattus norvegicus [21]): 0.7%; Dose (Rattus norvegicus [22]): 7.6%; Dose (Rattus norvegicus [23]): 12%; Dose (Rattus norvegicus [28]): 1.8%; Dose (Rattus norvegicus [29]): 0.52%; Dose (Rattus norvegicus [24]): 0.1%; Dose (Rattus norvegicus [30]): 0.63%
CCN(CC)C(C)Cc1cc(OC)c(I)cc1OC (centres undefined),0.14%,20,0.06%,0.78%,29,0.35%,8.1,0.39%,0.46%,5.5,2.3,4.3,0.4%,0.13%,2%,5,0.2%,5.6,0.32%,0.07%,Dose (Rattus norvegicus [26]): 1.1%; Dose (Rattus norvegicus [21]): 1.2%; Dose (Rattus norvegicus [22]): 4.3%; Dose (Rattus norvegicus [23]): 6%; Dose (Rattus norvegicus [28]): 1.8%; Dose (Rattus norvegicus [29]): 0.39%; Dose (Rattus norvegicus [24]): 0.26%; Dose (Rattus norvegicus [30]): 0.69%
COc1cc(CC(C)NCc2ccccc2)c(OC)cc1I (centres undefined),0.5%,25,0.2%,1.1%,69,1.1%,4.7,0.64%,0.72%,6,2.5,2.5,0.77%,0.5%,8.3%,9.2,0.34%,5.3,0.95%,0.12%,Dose (Rattus norvegicus [21]): 5%; Dose (Rattus norvegicus [22]): 5.4%; Dose (Rattus norvegicus [23]): 4%; Dose (Rattus norvegicus [24]): 0.9%

# — ChEMBL document CHEMBL1122702, “Radiohalogen-labeled imaging agents. 3. Compounds for measurement of brain blood flow by emission tomography” (J Med Chem, 1984)
